Measured values collected from several papers.
Organism: Escherichia coli
Read-out: microbial growth

SMILES | technique | strain | time | notes | MIC
[H]/N=C(/N)N[C@H]1[C@H](O)[C@@H](O)[C@H](O[C@@H]2O[C@@H](C)[C@](O)(C=O)[C@H]2O[C@@H]2O[C@@H](CO)[C@H](O)[C@@H](O)[C@@H]2NC)[C@@H](N/C(N)=N\[H])[C@@H]1O | broth dilution | ATCC25922 | – | – | 2 µg/mL
CCN1CCN(c2cc3c(cc2F)c(=O)c(C(=O)O)cn3C2CC2)CC1 | broth dilution | ATCC25922 | – | – | 0.0625 µg/mL
Cc1ccc2[nH]nc(-c3nnc(Nc4ccc(F)cc4Cl)s3)c2c1 | – | ATCC25922 | – | – | 72.8 µg/mL
COc1ccc2ccc(O)c(/C=N/[C@H]3CCCC[C@H]3/N=C/c3ccc(OCCN4CCCCC4)cc3O)c2c1 | broth dilution | – | – | clinical isolate | > 40 µM
CCN(CC)c1ccc(C=NC(=O)c2ccccc2)c(O)c1 | broth dilution | ATCC25922 | – | – | > 256 µg/mL
Cc1ccc2[nH]nc(-c3nnc(Nc4ccc(C)c(C)c4)s3)c2c1 | – | ATCC25922 | – | – | 124 µg/mL
O=C1/C(=C/c2ccc3ccccc3c2O)NC(=S)N1c1ccccc1 | broth dilution | ATCC25 ATCC25922 | – | – | 16 µg/mL
Cc1ccc2[nH]nc(-c3nnc(Nc4ccc(F)cc4)s3)c2c1 | – | ATCC25922 | – | – | 51.9 µg/mL
CO/N=C(\C(=O)N[C@@H]1C(=O)N2C(C(=O)O)=CCS[C@H]12)c1csc(N)n1 | broth dilution | ATCC25922 | – | – | 0.125 µg/mL
Cc1cc(O)cc(Nc2nnc(-c3n[nH]c4ccc(C)cc34)s2)c1 | – | ATCC25922 | – | – | 176 µg/mL
c1ccc(CSc2nc3ccccc3cc2CNCc2ccc(N3CCCCC3)cc2)cc1 | broth dilution | – | – | – | > 128 µg/mL
C[C@H]1COc2c(N3CCN(C)CC3)c(F)cc3c(=O)c(C(=O)O)cn1c23 | – | – | – | – | ≤ 0.12 µg/mL
O=C(O)c1cn(C2CC2)c2cc(N3CCNCC3)c(F)cc2c1=O | broth dilution | ATCC25922 | – | – | 4 µg/mL
CC[C@H]1OC(=O)[C@H](C)[C@@H](O[C@H]2C[C@@](C)(OC)[C@@H](O)[C@H](C)O2)[C@H](C)[C@@H](O[C@@H]2O[C@H](C)C[C@H](N(C)C)[C@H]2O)[C@](C)(O)C[C@@H](C)CN(C)[C@H](C)[C@@H](O)[C@]1(C)O | broth dilution | – | – | – | 4 µM
COc1ccc(N2N=C(C(C)=O)SC2=C(C#N)C(=O)c2ccc(Nc3cnccn3)cc2)cc1 | broth dilution | ATCC10536 | – | – | 6.25 µg/mL
COc1ccc2ccc(O)c(/C=N/[C@H]3CCCC[C@H]3/N=C/c3c(O)cccc3F)c2c1 | broth dilution | – | – | clinical isolate | > 40 µM
O=C(O)c1cn(C2CC2)c2cc(N3CCNCC3)c(F)cc2c1=O | broth dilution | ATCC25922 | 16 h | – | 0.1 µM
CCN(CC)c1ccc(C=NC(=S)c2ccccc2)c(O)c1 | broth dilution | ATCC25922 | – | – | > 256 µg/mL
COc1ccc2ccc(O)c(/C=N/[C@H]3CCCC[C@H]3/N=C/c3ccc(-c4ccccc4)cc3O)c2c1 | broth dilution | – | – | clinical isolate | > 40 µM
CCCCCCCCCCCC[N+](C)(C)Cc1ccccc1 | – | – | – | – | 63 µM
CNC(C)C1CCC(N)C(OC2C(N)CC(N)C(OC3OCC(C)(O)C(NC)C3O)C2O)O1 (stereo not shown) | broth dilution | – | – | – | 2 µg/mL
COc1ccc(-n2nc(C(=O)c3ccc(Nc4cnccn4)cc3)sc2=N)cc1 | broth dilution | ATCC10536 | – | – | 12.5 µg/mL

SMILES | technique | strain | time | notes | MIC
Cc1onc(-c2ccccc2)c1C(=O)N[C@@H]1C(=O)N2[C@@H]1SC(C)(C)[C@@H]2C(=O)O | broth dilution | ATCC25922 | – | – | < 0.5 µg/mL
C[C@H]1COc2c(N3CCN(C)CC3)c(F)cc3c(=O)c(C(=O)O)cn1c23 | – | ATCC25922 | – | drug-resistant strain | ≤ 0.03 µg/mL
Cc1ccc2[nH]nc(-c3nnc(Nc4ccc(Cl)c(Br)c4)s3)c2c1 | – | ATCC25922 | – | – | 247 µg/mL
CC1(C)S[C@@H]2[C@H](NC(=O)[C@H](N)c3ccccc3)C(=O)N2[C@H]1C(=O)O | broth dilution | ATCC25922 | 18 h | dark | 16 µM
CC(=O)C1=NN(c2ccccc2)C(=C(C#N)C(=O)c2ccc(Nc3cnccn3)cc2)S1 | broth dilution | ATCC10536 | – | – | 100 µg/mL
Brc1ccc2nc(SCc3ccccc3)c(CNCCC3CCN(C4CCCC4)CC3)cc2c1 | broth dilution | – | – | – | 32 µg/mL
Cc1ccc2[nH]nc(-c3nnc(Nc4ccc(Cl)c(Cl)c4)s3)c2c1 | – | ATCC25922 | – | – | 140 µg/mL
CN1CCN(CCNCc2cc3cc(-c4ccccc4)ccc3nc2SCc2ccccc2)CC1 | broth dilution | – | – | – | 16 µg/mL
CC(C)c1ccc(/C=C2\N=C(SCC(=O)O)N(c3ccccc3)C2=O)cc1 | broth dilution | ATCC25 ATCC25922 | – | – | 15 µg/mL
N=c1sc(C(=O)c2ccc(Nc3cnccn3)cc2)nn1-c1ccccc1 | broth dilution | ATCC10536 | – | – | 50 µg/mL
N[C@@H](Cc1c[nH]c2ccc(Cl)cc12)C(=O)O | – | MG1655 | 18 h | – | > 200 µM
Brc1ccc2nc(SCc3ccccc3)c(CNCc3ccc(CN4CCCC4)cc3)cc2c1 | broth dilution | – | – | – | > 128 µg/mL
C[C@@H](O)[C@H]1C(=O)N2C(C(=O)O)=C(S[C@@H]3CN[C@H](C(=O)N(C)C)C3)[C@H](C)[C@H]12 | – | – | – | – | ≤ 0.25 µg/mL
N=c1sc(C(=O)c2ccc(Nc3cnccn3)cc2)nn1-c1ccc([N+](=O)[O-])cc1 | broth dilution | ATCC10536 | – | – | 6.25 µg/mL
CCN1CCC(CCNCc2cc3cc(Br)ccc3nc2SCc2ccccc2)CC1 | broth dilution | – | – | – | 32 µg/mL
Cc1ccc2[nH]nc(-c3nnc(Nc4ccc(Cl)cc4)s3)c2c1 | – | ATCC25922 | – | – | 81.7 µg/mL
O=C(N[C@H](CO)[C@H](O)c1ccc([N+](=O)[O-])cc1)C(Cl)Cl | broth dilution | – | – | – | 16 µg/mL
CN(Cc1cnc2nc(N)nc(N)c2n1)c1ccc(C(=O)N[C@@H](CCC(=O)O)C(=O)O)cc1 | broth dilution | BW25113 | 18 h | – | > 250 µg/mL
CCN1CCC(CCNCc2cc3cc(OC)c(OC)c(OC)c3nc2SCc2ccccc2)CC1 | broth dilution | – | – | – | > 128 µg/mL
COc1cc(Cc2cnc(N)nc2N)cc(OC)c1OC | broth dilution | BW25113 | 18 h | – | 0.25 µg/mL
CO/N=C(\C(=O)N[C@@H]1C(=O)N2C(C(=O)[O-])=C(C[N+]3(C)CCCC3)CS[C@H]12)c1csc(N)n1 | – | – | – | – | ≤ 0.12 µg/mL
